Source: PubChem
Rows were chosen to be rich in hits. Some 4.2% of all compounds tested hit in one or more screens of this group.
hERG rescue: compounds protecting human hERG from proarrhythmic drug block | Q12809 | CHO-hERG, FluxOR thallium flux, dofetilide IC70 present | activation (rescue from dofetilide block), less the hit threshold, % at 10 µM | actives 0.51% (n = 310,000);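 active = activation above the mean of controls blocked by dofetilide plus 5 SD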;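 also: thallium influx through hERG after potassium depolarization seen as dye fluorescence rise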
AI-2 QS mod: modulates the Vibrio harveyi AI-2 quorum sensing system; Vibrio harveyi JMH597 AI-2 luminescence/OD600 ratio, 9 h; stronger effect = lower value; strain lacks LuxN and CqsS sensors; 0 = neutral-control median; activity change, % at 7.5 µM; actives 0.4% (n = 300,000); AID 2094; in the data active = activity change below about -75%, passing the limit was not always enough; inconclusive = no clear call, values can overlap the other calls;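 also: luminescence divided by OD600 gain over 9 h not by final OD600 alone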
KCNQ1 pot: human KCNQ1 channel potentiation or activation; CHO-K1 KCNQ1, thallium flux FluxOR fluorescence; stronger effect = higher value; P51787; actives 0.35% (n = 310,000); B-score at 10 µM; AID 2648;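 active = fluorescence ratio B-score, a plate-corrected score, at least three library SD, with initial intensity B-score within 5 SD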
Target sequence (P51787 whole entry, looked up): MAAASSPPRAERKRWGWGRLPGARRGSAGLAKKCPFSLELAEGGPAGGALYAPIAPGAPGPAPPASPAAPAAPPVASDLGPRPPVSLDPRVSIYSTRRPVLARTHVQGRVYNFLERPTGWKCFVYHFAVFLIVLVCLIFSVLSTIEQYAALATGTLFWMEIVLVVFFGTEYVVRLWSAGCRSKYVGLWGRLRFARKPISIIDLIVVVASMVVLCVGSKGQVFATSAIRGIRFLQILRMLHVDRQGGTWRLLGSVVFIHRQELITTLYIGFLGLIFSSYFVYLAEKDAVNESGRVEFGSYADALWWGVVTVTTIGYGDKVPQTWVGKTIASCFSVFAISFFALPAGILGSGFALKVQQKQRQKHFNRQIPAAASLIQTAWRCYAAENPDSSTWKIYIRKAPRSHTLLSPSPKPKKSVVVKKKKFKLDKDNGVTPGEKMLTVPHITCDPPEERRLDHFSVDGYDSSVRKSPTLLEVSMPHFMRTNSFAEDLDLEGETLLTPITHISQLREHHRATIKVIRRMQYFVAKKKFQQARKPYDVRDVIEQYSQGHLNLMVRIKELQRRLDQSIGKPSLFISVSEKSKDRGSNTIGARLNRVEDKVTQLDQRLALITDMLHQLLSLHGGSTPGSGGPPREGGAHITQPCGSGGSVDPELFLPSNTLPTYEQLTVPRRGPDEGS
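Schedule – 37 °C overnight plating, 90-min dark dye load, 20-min compound pretreatment · System – stable KCNQ1 CHO-K1 line · Probe or stimulus – thallium- and potassium-containing depolarizing buffer · Measured by – kinetic FluxOR fluorescence, 10 s baseline plus 110 s post-stimulus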
KCNQ1 inh: human KCNQ1 channel inhibition | actives 1.3% (n = 310,000) | B-score at 10 µM | CHO-K1 KCNQ1, FluxOR thallium flux fluorescence; stronger effect = higher value | P51787;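 active = compounds whose thallium flux B-score, printed positive for inhibition, exceeds three library SD while starting fluorescence stays within three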;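 also: channel opened by potassium depolarization with thallium stimulus after 20 min compound exposure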
Mot1-301 SUMO: blocks SUMOylation pathway, rescuing yeast Mot1-301 growth; growth rescue, % at 18.8 µM; S. cerevisiae Mot1-301 growth rescue, ATP luminescence, 38.5C; percent above DMSO median, 100 means doubled; actives 1% (n = 320,000);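 active = every valid replicate shows activation above 250% relative to neutral control wells; inactive = the rest, any valid replicate at or below 250%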;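 also: OY570 slx delta 5 strain wells were the positive control but not used for scaling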
KCC2 mod: KCC2 (human) Cl- transport modulation; KCC2 cells, thallium flux FluoZin-2 fluorescence; B-score of Tl+ flux slope (higher = more flux/activation; lower = inhibition) at 10 µM; actives 2.2% (n = 190,000); AID 1456;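 active = thallium flux slope and its plate-corrected score both differing from the plate sample mean at a set confidence after two filtering rounds, in either direction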;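 also: slope of fluorescence scaled to starting intensity during 10 to 20 s after thallium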
KCC2 secondary: KCC2 (human) modulation, secondary assay; shares compounds with KCC2 mod; HEK293-KCC2, thallium flux, FluoZin2 fluorescence; stronger effect = higher value; normalised thallium flux (F/F0 slope) at 10 µM; actives 15% (n = 3,700);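 active = thallium flux slope above the same plate's solvent-only control mean plus 3 SD; inconclusive = the two replicate wells disagree; inactive = no significant difference from solvent-only control wells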
KCC2 bumet counter: bumetanide-insensitive thallium flux in KCC2 cells with ouabain, counter-screen; shares compounds with KCC2 mod; HEK293-KCC2 + bumetanide/ouabain, thallium flux FluoZin2; stronger effect = higher value; normalized thallium flux at 10 µM; actives 49% (n = 3,700); AID 1714;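 active = thallium entry rate above the same plate's blocked-transporter control wells by more than 3 SD; inconclusive = the two repeat wells disagree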;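 also: raw slope of fluorescence over initial fluorescence between 10 and 20 s after thallium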
KCC2 secondary2: confirmation of human KCC2 transport modulators; shares compounds with KCC2 mod; HEK293-KCC2, thallium flux FluoZin2 fluorescence; actives lie on both sides; F/F0 rise rate, 10–20 s post-thallium; normalized thallium flux at 10 µM; actives 23% (n = 3,700); AID 1715;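 active = thallium flux slope more than 3 SD above or below the plate's solvent-only control mean, mostly below; inconclusive = the two repeat wells disagreed; inactive = no significant shift from solvent-only controls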;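 also: raw slope with 0.1% DMSO as baseline and bumetanide as block control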
HEK counter1: acts in parental HEK cells, KCC2 counter-screen. actives 46% (n = 3,700). shares compounds with KCC2 mod. HEK293 parental cells, thallium flux FluoZin2, ouabain; baseline-ratio fluorescence slope, 10–20 s after thallium. AID 1716. thallium flux rate (normalised fluorescence) at 10 µM;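 active = thallium flux rate significantly above the same plate's solvent-only control wells, beyond their mean plus 3 SD; inconclusive = the two replicate wells gave conflicting results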
KCC2 retest ouab: confirmation of human KCC2 modulators with ouabain | raw Tl+ flux slope (below DMSO = inhibition, above = activation) at 10 µM | HEK293-KCC2, thallium flux FluoZin2 fluorescence; bidirectional: low = inhibitor, high = activator | shares compounds with KCC2 mod | actives 48% (n = 3,700);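 active = thallium flux slope beyond 3 SD from same-plate DMSO control mean in most replicates, usually higher, sometimes lower; inconclusive = repeat tests gave conflicting results; inactive = no significant difference from controls in most replicates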;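 also: slope of initial-normalized fluorescence between seconds 10 and 20 after thallium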
HEK counter2: parental HEK flux effect, counter-screen 2; shares compounds with KCC2 mod; actives 33% (n = 3,700); HEK293 parental, thallium flux FluoZin-2 fluorescence slope; thallium flux slope at 10 µM;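 active = thallium flux slope above the same plate's solvent-control mean plus 3 SD in both duplicate wells; inconclusive = duplicate wells that disagreed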;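 also: run without ouabain in cells lacking the KCC2 cotransporter; slope of fluorescence scaled to its starting value between 10 and 20 s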
Numbers without * were called inactive; i = inactive; ? = inconclusive; / = not tested or not shown.

SMILES	hERG rescue	AI-2 QS mod	KCNQ1 pot	KCNQ1 inh	Mot1-301 SUMO	KCC2 mod	KCC2 secondary	KCC2 bumet counter	KCC2 secondary2	HEK counter1	KCC2 retest ouab	HEK counter2
CCC1CCCCN1C(=O)c1c[nH]c2ccc(S(=O)(=O)N(C)c3ccc(Cl)cc3)cc2c1=O (configuration not stated)	-4	22	i	i	3	/	0.016	?	?	0.0065	0.015	0.0092
CCN(CC)C(=S)NC(=O)c1ccc(F)cc1	-1	32	i	i	59	34*	0.008	0.052*	0.049*	0.033*	0.047*	0.042*
O=C(Cn1cnc2c(nnn2Cc2ccc(F)cc2)c1=O)NCc1ccco1	-8	-2	i	i	-4	-4.5*	0.0069	0.0048	0.024*	0.0075	0.017*	0.01
NC(=O)CSc1oc(-c2ccco2)nc1S(=O)(=O)c1ccc(F)cc1	-2	21	i	i	67	/	/	/	/	/	/	/
O=C(Nc1ccccn1)c1ccc(COc2ccccc2Cl)o1	-10	1	i	i	-19	-4*	0.0069	0.0047	0.024*	0.0073	0.015*	0.01
CCCn1c(SCC(=O)N2CCCCC2)nnc1-c1ccco1	-7	-1	i	i	-11	5.6*	0.0084	0.0061	0.032	0.0074	0.022	0.0097
CCOC(=S)N/C(=N\S(=O)(=O)c1ccc(C)cc1)c1ccccc1	2	56	i	i	-4	/	?	0.015*	0.04	?	0.028*	0.011
O=C(CSc1nc2ccccc2[nH]1)NCCN1CCCCC1	-7	9	i	i	-14	-0.073	/	/	/	/	/	/
Cc1ccc(C)c(S(=O)(=O)N2CCN(C(=O)CCC(=O)c3cc(C)sc3C)CC2)c1	-8	17	i	i	-10	/	/	/	/	/	/	/
CCC1=NN2C(=N)/C(=C\c3cccn3-c3c(C)cccc3C)C(=O)N=C2S1	-7	12	i	i	-5	9*	?	0.028*	0.036	0.032*	0.03*	0.015*
COC(=O)c1sccc1NC(=O)c1ccc(C(C)C)cc1	-10	-6	i	i	-7	/	/	/	/	/	/	/
Fc1ccc(Nc2ncnc3sc4c(c23)CCC4)cc1	-5	19	i	i	4	/	/	/	/	/	/	/
C=C1N(c2ccc(Cl)cc2)C(=O)OC1(C)C	-12	16	i	i	66	0.44	/	/	/	/	/	/
Cn1c(=O)c([N+](=O)[O-])c(NCc2ccccc2Cl)c2ccccc21	-5	-11	i	i	6	-4.5*	0.0078	0.004	?	0.0063*	?	?
